In brackets after ≈: the same amount, converted by molar mass.
Legend:
KB = experiment: Cytotoxicity against human KB cells after 45 hrs by resazurin microplate assay; format: functional, cell-based
Procedure, shortened: (§1)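 Human cancer cell panel in the resazurin microplate assay: KB (oral epidermoid carcinoma), MCF-7 (breast cancer) and NCI-H187 (small-cell lung cancer).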

[1] = test system: Mycobacterium tuberculosis; experiment: Antituberculosis activity against Mycobacterium tuberculosis H37Ra by green fluorescent protein microplate assay; format: functional
MCF7 = experiment: Cytotoxicity against human MCF7 cells after 45 hrs by resazurin microplate assay; format: functional, cell-based; conditions: MCF7, 45 h; procedure, shortened: as §1
Candida albicans = experiment: Antifungal activity against Candida albicans after 45 hrs by resazurin microplate assay; format: functional, organism-based
NCI-H187 = experiment: Cytotoxicity against human NCI-H187 cells after 45 hrs by resazurin microplate assay; format: functional, cell-based; conditions: NCI-H187, 45 h; procedure, shortened: as §1
Plasmodium falciparum = experiment: Antimalarial activity against Plasmodium falciparum K1 after 18 hrs by [G-3H]hypoxanthine uptake assay; format: functional, organism-based; conditions: K1, 18 h
Procedure, shortened: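 Plasmodium falciparum K1, a multidrug-resistant strain, tested by the microculture radioisotope technique.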

Vero = experiment: Cytotoxicity against african green monkey Vero cells by green fluorescent protein microplate assay; format: cell-based; conditions: Chlorocebus sabaeus
Procedure, shortened: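 Vero cells (African green monkey kidney […]) tested in the green fluorescent protein microplate assay (GFPMA), the same format the paper used for Mycobacterium tuberculosis H37Ra.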

Compound	IC50 (KB) [µM]	MIC [1] [µM]	IC50 (MCF7) [µM]	IC50 (Candida albicans) [µM]	IC50 (NCI-H187) [µM]	IC50 (Plasmodium falciparum) [µM]	IC50 (Vero) [µM]
C=C1C(=O)O[C@@H]2C[C@]34O[C@H]3CC[C@H](C)[C@@]4(C)C[C@]12O	10	47 (≈ 12.4 µg/mL)	10	7.8	5.8	13	9.4
C=C1C(=O)O[C@@H]2C[C@]3(O)[C@H](OC)CC[C@H](C)[C@@]3(C)C[C@]12O	21	42 (≈ 12.4 µg/mL)	15	> 169	3.8	8.1	3.9
C=C1C(=O)O[C@@H]2C[C@]3(O)[C@H](O)CC[C@H](C)[C@@]3(C)C[C@]12O	5	> 177	15	> 177	7.2	> 35	8.5
CC1=C2C[C@]3(C)[C@@H](C)CC[C@@H](O)[C@@]3(O)C[C@H]2OC1=O [MAIRETOLIDE F]	> 188	> 188	> 188	> 188	> 188	> 38	> 188
C[C@H]1CC[C@@H]2O[C@@]23C[C@H]2OC(=O)C(CO)=C2C[C@]13C	> 189	> 189	> 189	> 189	> 189	> 38	> 189
